Assay [1] addresses T1, Transient receptor potential cation channel, subfamily V, member 3 (Rattus norvegicus, UniProt E9PU00).
T1 sequence (E9PU00 whole entry): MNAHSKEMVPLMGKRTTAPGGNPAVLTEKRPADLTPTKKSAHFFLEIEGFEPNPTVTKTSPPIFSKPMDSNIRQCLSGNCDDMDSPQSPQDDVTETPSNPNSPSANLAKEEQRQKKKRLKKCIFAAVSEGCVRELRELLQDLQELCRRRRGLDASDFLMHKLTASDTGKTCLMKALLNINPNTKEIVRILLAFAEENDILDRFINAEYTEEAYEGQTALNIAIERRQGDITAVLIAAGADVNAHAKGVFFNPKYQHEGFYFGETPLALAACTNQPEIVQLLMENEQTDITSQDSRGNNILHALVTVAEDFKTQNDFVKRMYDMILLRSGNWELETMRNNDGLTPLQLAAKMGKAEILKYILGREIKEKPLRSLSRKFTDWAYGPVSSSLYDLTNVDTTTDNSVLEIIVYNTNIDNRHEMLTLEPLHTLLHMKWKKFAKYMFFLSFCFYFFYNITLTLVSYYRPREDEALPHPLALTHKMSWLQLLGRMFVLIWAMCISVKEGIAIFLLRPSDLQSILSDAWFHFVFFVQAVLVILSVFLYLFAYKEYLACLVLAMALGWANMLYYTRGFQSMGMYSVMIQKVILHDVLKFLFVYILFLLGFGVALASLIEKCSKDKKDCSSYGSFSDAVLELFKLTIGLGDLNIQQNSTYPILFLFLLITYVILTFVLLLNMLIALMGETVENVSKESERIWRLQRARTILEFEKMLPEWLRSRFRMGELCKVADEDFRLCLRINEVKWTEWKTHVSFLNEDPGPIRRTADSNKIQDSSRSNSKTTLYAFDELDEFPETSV
Put plainly: Agonist activity at recombinant rat TRPV3 expressed in HEK293 cells assessed as increase in intracellular calcium level by Fluo4-AM probe based fluorescence assay. The format is cell-based. Summed up:
(§1)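 HEK-293 cells stably expressing the channel, selected with G-418 (600 μg mL−1) and grown in MEM with 10% FBS and 2 mM glutamine at 37 °C, 5% CO2. Cells were loaded 1 h at room temperature in the dark with Fluo-4 AM (4 μM). Cells were washed and suspended in Tyrode's buffer pH 7.4, and fluorescence was read at 25 °C (ex 488/em 516 nm).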

Assay [2] has as its target Transient receptor potential cation channel subfamily M member 8 (Rattus norvegicus, UniProt Q8R455). Put plainly: Antagonist activity at recombinant rat TRPM8 expressed in HEK293 cells assessed as inhibition of icilin-induced intracellular calcium level incubated for 5 mins followed by agonist stimulation by Fluo4-AM probe based fluorescence assay. The class given is cell-based. An outline of the steps:
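Rat TRPM8 HEK-293 cells were loaded with Fluo-4 AM and suspended in Tyrode's buffer pH 7.4. Compound was added 5 min before icilin (0.25 μM), and [Ca2+]i was read at 22 °C on a Peltier system. IC50 for half-maximal inhibition of the agonist response was taken from sigmoidal fits.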
On the technique in general: A change in cytosolic calcium serves as a functional read-out for many receptors and channels.

Assay [3] deals with Transient receptor potential cation channel subfamily V member 4 (Rattus norvegicus, UniProt Q9ERZ8). As to the kind of experiment: Agonist activity at recombinant rat TRPV4 expressed in HEK293 cells assessed as increase in intracellular calcium level by Fluo4-AM probe based fluorescence assay. The format is cell-based. An outline of the steps: as §1
Sequence of Transient receptor potential cation channel subfamily V member 4 (Q9ERZ8 whole entry): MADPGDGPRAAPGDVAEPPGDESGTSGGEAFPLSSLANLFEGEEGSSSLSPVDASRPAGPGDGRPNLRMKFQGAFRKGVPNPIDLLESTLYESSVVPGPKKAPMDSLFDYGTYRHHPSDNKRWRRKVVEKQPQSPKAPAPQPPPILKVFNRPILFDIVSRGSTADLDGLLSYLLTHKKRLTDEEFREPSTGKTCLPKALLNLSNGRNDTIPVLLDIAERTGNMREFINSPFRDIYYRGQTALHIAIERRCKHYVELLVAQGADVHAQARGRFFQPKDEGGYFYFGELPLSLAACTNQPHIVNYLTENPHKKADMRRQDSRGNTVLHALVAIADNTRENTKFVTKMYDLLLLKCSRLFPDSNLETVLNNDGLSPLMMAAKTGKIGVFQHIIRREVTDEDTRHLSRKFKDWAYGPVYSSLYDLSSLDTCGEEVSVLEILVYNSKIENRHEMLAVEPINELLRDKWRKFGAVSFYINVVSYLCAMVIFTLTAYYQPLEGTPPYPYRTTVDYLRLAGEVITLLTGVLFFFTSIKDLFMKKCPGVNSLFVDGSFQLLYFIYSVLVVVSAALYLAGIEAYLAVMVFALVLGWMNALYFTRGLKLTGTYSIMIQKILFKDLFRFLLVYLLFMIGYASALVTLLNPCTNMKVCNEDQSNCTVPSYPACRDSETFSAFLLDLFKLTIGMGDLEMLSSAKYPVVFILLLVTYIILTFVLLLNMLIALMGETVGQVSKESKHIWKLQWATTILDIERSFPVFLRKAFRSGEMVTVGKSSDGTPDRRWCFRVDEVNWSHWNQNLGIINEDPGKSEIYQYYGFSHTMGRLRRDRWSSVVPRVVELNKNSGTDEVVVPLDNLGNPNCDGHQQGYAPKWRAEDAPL
Assay [4] addresses Transient receptor potential cation channel subfamily A member 1 (Rattus norvegicus, UniProt Q6RI86). Put plainly: Agonist activity at recombinant rat TRPA1 expressed in HEK293 cells assessed as increase in intracellular calcium level by Fluo4-AM probe based fluorescence assay. The class given is cell-based. Summed up:
as §1

For another assay, the target named is Cannabinoid receptor 2 (Homo sapiens, UniProt P34972). Put plainly: Displacement of 3H-CP-55940 from recombinant full length human CB2 receptor expressed in HEK293 cell membranes after 90 mins by topcount scintillation counting analysis.
Sequence of Cannabinoid receptor 2 (P34972 whole entry): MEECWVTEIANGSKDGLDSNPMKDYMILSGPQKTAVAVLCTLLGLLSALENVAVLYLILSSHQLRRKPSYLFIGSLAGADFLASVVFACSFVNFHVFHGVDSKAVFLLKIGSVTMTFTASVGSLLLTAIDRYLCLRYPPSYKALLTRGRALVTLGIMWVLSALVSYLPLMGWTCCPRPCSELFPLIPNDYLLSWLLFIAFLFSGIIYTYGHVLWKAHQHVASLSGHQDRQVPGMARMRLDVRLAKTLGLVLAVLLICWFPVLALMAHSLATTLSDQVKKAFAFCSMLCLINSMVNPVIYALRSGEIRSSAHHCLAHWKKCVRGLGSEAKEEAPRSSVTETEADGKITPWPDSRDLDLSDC
Assay [5] concerns the target Transient receptor potential cation channel subfamily V member 1 (Homo sapiens, UniProt Q8NER1). Put plainly: Agonist activity at human TRPV1 expressed in HEK293 cells assessed as increase in intracellular calcium level by Fluo4-AM probe based fluorescence assay. The class given is cell-based. An outline of the steps: as §1
Assay [6] has as its target T2, Transient receptor potential cation channel subfamily V member 2 (Rattus norvegicus, UniProt Q9WUD2).
T2 sequence (Q9WUD2 whole entry): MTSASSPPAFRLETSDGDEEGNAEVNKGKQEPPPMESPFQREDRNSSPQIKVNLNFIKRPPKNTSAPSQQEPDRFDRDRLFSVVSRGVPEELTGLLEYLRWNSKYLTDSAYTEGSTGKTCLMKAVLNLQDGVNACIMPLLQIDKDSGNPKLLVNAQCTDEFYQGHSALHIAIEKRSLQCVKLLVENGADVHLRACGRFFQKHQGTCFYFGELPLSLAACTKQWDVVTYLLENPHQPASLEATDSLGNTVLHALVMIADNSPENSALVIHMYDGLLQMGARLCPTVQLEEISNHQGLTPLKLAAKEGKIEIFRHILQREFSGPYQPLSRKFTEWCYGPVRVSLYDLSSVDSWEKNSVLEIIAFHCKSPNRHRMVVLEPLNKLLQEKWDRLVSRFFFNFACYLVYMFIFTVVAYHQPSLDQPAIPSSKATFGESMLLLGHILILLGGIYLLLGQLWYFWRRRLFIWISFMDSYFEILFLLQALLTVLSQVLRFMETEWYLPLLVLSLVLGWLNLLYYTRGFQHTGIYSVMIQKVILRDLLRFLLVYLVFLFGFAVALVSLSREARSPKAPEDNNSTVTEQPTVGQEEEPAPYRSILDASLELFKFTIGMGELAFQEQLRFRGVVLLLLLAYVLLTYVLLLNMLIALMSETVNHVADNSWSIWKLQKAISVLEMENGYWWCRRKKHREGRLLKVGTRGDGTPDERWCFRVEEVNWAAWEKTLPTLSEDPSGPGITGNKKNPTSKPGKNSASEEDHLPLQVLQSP
Put plainly: Agonist activity at recombinant rat TRPV2 expressed in HEK293 cells assessed as increase in intracellular calcium level by Fluo4-AM probe based fluorescence assay. The format is cell-based. An outline of the steps:
as §1

In another assay the target is Cannabinoid receptor 1 (Homo sapiens, UniProt P21554). Put plainly: Displacement of 3H-CP-55940 from recombinant full length human CB1 receptor expressed in HEK293 cell membranes after 90 mins by topcount scintillation counting analysis. For orientation: Displacement assays read how much labelled ligand stays bound in the presence of the test substance.
Sequence of Cannabinoid receptor 1 (P21554 whole entry): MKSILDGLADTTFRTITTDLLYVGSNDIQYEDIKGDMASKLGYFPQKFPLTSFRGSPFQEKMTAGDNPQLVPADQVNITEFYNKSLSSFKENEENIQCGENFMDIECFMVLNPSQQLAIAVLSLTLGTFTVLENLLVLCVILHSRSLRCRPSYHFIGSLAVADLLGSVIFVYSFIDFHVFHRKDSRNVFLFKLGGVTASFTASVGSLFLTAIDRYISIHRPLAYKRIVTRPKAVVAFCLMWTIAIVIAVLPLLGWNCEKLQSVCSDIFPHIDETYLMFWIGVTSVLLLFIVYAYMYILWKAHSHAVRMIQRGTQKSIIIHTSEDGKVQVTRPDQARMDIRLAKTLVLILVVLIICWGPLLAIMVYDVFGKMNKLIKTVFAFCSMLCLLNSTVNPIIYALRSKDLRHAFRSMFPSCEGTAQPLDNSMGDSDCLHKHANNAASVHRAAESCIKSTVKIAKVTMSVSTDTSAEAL

Sequence of Transient receptor potential cation channel subfamily A member 1 (Q6RI86 whole entry): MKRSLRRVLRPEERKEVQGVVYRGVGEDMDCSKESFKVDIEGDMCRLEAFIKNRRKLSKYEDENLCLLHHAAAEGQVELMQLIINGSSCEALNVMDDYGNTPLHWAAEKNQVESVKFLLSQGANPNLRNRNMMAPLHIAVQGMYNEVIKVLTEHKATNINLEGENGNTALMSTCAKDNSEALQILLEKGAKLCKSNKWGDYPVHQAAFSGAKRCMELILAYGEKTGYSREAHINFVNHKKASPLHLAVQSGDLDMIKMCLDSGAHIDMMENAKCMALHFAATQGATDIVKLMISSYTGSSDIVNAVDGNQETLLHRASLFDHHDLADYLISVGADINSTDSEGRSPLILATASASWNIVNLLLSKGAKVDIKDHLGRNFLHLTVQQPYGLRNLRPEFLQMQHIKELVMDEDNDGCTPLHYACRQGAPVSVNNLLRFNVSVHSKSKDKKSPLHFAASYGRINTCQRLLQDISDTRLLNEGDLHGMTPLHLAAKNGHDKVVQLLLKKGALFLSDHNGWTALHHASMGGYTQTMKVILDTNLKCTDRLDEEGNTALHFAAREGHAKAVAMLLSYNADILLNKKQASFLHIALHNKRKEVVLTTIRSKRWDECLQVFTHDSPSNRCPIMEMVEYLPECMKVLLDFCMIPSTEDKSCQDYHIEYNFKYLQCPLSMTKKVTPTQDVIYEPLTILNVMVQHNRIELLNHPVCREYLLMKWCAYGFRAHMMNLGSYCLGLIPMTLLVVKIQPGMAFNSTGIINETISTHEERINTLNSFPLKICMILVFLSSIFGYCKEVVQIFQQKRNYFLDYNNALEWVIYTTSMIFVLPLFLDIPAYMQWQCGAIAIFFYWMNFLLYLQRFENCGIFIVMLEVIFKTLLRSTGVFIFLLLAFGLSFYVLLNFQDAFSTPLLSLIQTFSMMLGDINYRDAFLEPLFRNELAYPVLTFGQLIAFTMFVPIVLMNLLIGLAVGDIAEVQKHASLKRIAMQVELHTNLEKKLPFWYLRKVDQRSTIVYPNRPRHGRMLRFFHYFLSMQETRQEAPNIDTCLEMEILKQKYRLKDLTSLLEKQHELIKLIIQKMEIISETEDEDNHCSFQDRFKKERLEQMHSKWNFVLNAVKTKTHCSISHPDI
Sequence of Transient receptor potential cation channel subfamily V member 1 (Q8NER1 whole entry): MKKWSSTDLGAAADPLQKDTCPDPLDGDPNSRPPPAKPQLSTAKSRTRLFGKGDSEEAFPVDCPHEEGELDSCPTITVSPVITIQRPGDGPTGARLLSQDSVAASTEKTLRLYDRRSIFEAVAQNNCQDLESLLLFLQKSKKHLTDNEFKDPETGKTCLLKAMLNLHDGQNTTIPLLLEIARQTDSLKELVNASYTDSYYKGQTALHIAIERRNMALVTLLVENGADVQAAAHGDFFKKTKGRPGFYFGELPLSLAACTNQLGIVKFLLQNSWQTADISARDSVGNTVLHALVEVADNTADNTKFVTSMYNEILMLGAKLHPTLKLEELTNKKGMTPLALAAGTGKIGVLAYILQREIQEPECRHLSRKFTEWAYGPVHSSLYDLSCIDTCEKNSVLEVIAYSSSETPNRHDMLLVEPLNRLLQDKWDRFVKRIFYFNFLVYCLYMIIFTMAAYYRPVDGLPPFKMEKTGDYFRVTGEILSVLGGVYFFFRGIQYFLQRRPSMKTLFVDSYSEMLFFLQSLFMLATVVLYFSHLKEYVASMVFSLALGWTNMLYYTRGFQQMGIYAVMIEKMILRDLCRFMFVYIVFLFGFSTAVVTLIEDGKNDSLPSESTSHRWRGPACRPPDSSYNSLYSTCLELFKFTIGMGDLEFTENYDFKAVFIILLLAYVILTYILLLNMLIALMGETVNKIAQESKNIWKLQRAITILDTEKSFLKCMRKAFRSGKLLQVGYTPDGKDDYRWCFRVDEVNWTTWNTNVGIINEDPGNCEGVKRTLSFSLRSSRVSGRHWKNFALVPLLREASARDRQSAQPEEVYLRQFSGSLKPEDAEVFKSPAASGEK
Sequence of Transient receptor potential cation channel subfamily M member 8 (Q8R455 whole entry): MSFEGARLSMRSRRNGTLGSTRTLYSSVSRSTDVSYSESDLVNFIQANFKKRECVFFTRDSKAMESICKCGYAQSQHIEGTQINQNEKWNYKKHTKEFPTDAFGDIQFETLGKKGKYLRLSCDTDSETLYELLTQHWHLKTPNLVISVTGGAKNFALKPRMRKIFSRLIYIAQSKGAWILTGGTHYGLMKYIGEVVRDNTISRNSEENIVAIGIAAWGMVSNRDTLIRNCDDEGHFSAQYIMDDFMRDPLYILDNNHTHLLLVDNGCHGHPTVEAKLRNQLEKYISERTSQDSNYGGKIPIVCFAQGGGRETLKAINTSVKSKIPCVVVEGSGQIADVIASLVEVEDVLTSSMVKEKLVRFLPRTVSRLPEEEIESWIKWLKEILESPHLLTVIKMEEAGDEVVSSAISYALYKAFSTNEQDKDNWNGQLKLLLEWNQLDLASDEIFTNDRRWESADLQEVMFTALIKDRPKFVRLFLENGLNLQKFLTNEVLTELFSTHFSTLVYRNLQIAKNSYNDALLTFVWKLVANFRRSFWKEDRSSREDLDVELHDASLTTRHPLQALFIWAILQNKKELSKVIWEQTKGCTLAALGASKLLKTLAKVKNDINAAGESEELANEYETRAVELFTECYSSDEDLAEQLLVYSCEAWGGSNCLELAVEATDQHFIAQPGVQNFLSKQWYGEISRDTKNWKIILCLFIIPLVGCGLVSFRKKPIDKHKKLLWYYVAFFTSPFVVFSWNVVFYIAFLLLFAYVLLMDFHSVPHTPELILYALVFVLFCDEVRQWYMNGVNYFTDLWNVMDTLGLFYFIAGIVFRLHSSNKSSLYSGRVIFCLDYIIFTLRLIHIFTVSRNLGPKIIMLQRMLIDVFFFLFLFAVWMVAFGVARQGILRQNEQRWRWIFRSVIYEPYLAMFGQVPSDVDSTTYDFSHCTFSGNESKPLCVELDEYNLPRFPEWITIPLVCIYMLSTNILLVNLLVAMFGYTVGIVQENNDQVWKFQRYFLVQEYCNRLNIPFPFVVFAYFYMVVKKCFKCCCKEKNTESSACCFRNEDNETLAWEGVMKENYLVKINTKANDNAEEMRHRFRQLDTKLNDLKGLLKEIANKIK

One may read the EC50 as the concentration that produces a half-maximal response. For orientation: IC50 means the concentration that inhibits the measured activity by half. On to `CCCCCc1cc(O)c2c(c1)OC(C)(C)c1ccc(C)cc1-2` [CANNABINOL], for which the EC50 in assay [1] was determined as 5.3 µM; in assay [3] it was 16.1 µM; in assay [4] it was 0.18 µM; on Cannabinoid receptor 2 it was 0.073 µM; in assay [5] it was 6.2 µM; in assay [6] it was 19 µM. The EC50 on Cannabinoid receptor 1 came to 0.075 µM. Moreover, the IC50 in assay [2] is 0.21 µM.

`CCCc1cc(O)c2c(c1)OC(C)(C)c1ccc(C)cc1-2`: the half-maximal effective concentration (EC50) in assay [1] is 3.5 µM; in assay [3] it was 7.3 µM; in assay [4], 0.2 µM; at Cannabinoid receptor 2, 4.78 µM; in assay [5], 6.6 µM; in assay [6], 3.1 µM. In addition, the EC50 on Cannabinoid receptor 1 was found to be 0.565 µM. Besides, in assay [2], the IC50 was 0.5 µM.

(Values after ChEMBL document CHEMBL4138251, “Iodine-Promoted Aromatization of p-Menthane-Type Phytocannabinoids” (J Nat Prod, 2018).)
